Shown are actives, neighbours in structure and some others; about 2.5% of the full set was active somewhere.
ADAM10 inh: ADAM10 inhibition, QFRET primary screen; O14672; recombinant ADAM10, EDANS/DABCYL FRET peptide cleavage, 3 h; inhibition, % at 7 µM; hit rate 0.62% among 370,000; AID 720582;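 active means inhibition above a per-campaign cutoff equal to the mean of compounds falling between control-based bounds plus 3 SD, cut at about 20% in these data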;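 further: 0% = DMSO wells while the 100% control is not disclosed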
NR2E3 ag-1: activates human photoreceptor nuclear receptor NR2E3. GST-NR2E3/biotin-RetCOR TR-FRET, 1536-well. inhibition of corepressor binding, % at 4.78 µM. hit rate 0.12% among 320,000. AID 2300;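 active means percent inhibition above the cutoff of mean plus 3 SD of all tested compounds, set per screening campaign, cut at about 20% in these data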;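 further: 0% = DMSO wells and 100% = biotin wells as full block of FRET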
Target sequence (Q9Y5X4 whole entry, looked up): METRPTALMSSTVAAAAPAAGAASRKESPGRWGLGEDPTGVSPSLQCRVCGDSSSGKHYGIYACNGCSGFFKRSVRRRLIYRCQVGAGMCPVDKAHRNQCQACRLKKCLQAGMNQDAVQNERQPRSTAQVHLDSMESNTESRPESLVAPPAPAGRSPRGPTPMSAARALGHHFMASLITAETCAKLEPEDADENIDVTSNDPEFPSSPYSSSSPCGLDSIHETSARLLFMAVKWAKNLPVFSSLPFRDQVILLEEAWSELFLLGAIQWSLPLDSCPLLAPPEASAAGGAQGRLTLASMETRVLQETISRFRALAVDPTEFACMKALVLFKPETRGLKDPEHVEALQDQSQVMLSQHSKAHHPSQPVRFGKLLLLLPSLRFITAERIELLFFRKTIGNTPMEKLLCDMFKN
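system = GST-tagged NR2E3 plus biotinylated RetCOR corepressor | input = 1.35 nM GST-NR2E3 | also added = 7 nM biotin-RetCOR | schedule = 5 h incubation at 4 °C | measured by = TR-FRET with europium anti-GST and streptavidin-D2, 340 nm excitation | read-out = percent loss of FRET ratio relative to control wells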
proKLK7 act: activators of human kallikrein-7 zymogen. P49862. activation, % at 7 µM. purified proKLK7, EDANS-DABCYL substrate fluorescence; 100% is mature enzyme control, 0% vehicle. hit rate 0.9% among 370,000. AID 652039;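 active means activation above the mean of all tested compounds plus 3 SD, computed per campaign excluding outliers beyond control limits, cut at about 13% in these data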
Target sequence (P49862 whole entry, looked up): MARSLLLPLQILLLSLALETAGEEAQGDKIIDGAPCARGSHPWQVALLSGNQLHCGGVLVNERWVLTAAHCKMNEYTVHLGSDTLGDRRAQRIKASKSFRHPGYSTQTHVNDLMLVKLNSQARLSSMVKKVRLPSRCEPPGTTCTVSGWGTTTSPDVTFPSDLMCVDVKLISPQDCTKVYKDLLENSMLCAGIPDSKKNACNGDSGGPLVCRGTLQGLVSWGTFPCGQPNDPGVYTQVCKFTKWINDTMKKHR
NR2E3 ag-2: human photoreceptor-specific nuclear receptor agonism | Q9Y5X4 | CHO-S Gal4-NCOR/VP16-NR2E3 two-hybrid, luciferase | inhibition of corepressor binding, % at 3.98 µM | hit rate 0.35% among 360,000 | AID 602229;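 active means inhibition above the mean of all tested compounds plus 3 SD, cut at about 70% in these data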;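 further: 0% = DMSO with NR2E3 transfected cells and 100% = cells lacking NR2E3 construct; higher means lower luciferase signal from less NR2E3 corepressor binding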
JMJD2C inh: inhibitors of human GASC-1 (JMJD2C) demethylase; AID 2099; GST-JMJD2C(1-420) H3K9me3 demethylation, DELFIA europium; inhibition, % at 2.35 µM; Q9H3R0; hit rate 0.069% among 330,000;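 active means more than half of a compound's replicate wells show inhibition beyond 50%, single wells judged on their own value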;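 further: signal counts dimethyl H3K9 product captured on neutravidin plate; 0% = median of DMSO wells and 100% = 0.3 times that DMSO median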
ADAM17 inh: inhibitors of human ADAM17; recombinant ADAM17, EDANS/DABCYL FRET peptide cleavage; hit rate 0.83% among 370,000; P78536; inhibition, % at 6.95 µM;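 active means inhibition above the mean of compounds lying between control limits plus 3 SD, set per campaign, cut at about 8.5% in these data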;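 further: 0% = DMSO-only wells as the low control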
KLK7 act conf: proKLK7 activation, confirmation; hit rate 68% among 3,200; shares compounds with proKLK7 act; AID 686949; purified proKLK7, EDANS-DABCYL substrate fluorescence; scaled: vehicle 0, mature enzyme 100; activation, % at 7 µM;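 active means activation, as change over the incubation, above the mean of all tested compounds plus 3 SD, cut at about 13% in these data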
EDANS-DABCYL int: optically interferes with EDANS-DABCYL signal, flagging KLK7 hits; shares compounds with proKLK7 act; EDANS-DABCYL substrate fluorescence interference, no enzyme, 4 h; solvent 0%, active enzyme control 100%; activation, % at 7 µM; hit rate 80% among 3,200; AID 686952;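 active means activation above the all-compound mean plus 3 SD, ignoring values outside control-based bounds, cut at about 4.8% in these data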;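 further: value is the 4 h activation minus the activation read at time zero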
EDANS interf: counter-screen for kallikrein-7 activators: EDANS-DABCYL interference, dose response; shares compounds with proKLK7 act; EDANS-DABCYL peptide fluorescence interference, no enzyme; EC50, µM; hit rate 20% among 250; AID 720493;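 active means compounds that raise the fluorescence signal in this interference counterscreen, with EC50 at or below 10 µM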;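 further: intact quenched peptide substrate alone read at 355 nm excitation and 520 nm emission; signal is fluorescence gain from T0 to T4 after four hours at room temperature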
Starred values were filed as active, the others as inactive; i = inactive; · = no result given.

SMILES	ADAM10 inh	NR2E3 ag-1	proKLK7 act	NR2E3 ag-2	JMJD2C inh	ADAM17 inh	KLK7 act conf	EDANS-DABCYL int	others
CCCc1cc(=O)oc2c3c(cc(OCC(=O)N[C@@H](C)C(=O)O)c12)OC(C)(C)CC3	i	4	49*	0	10	i	70*	78*
O=C(OCc1cc(=O)oc2cc(O)ccc12)c1cc(S(=O)(=O)N2CCOCC2)ccc1F	i	-4	644*	-2	4	-358	677*	654*
C/C(CCc1ccccc1)=N\NC(=O)C(=O)Nc1cccc(Cl)c1	3	-1	0	-24	-6	1	·	·
COc1ccc(/C=C/C(=O)c2ccc(O)cc2)cc1	-97	0	13*	-28	11	-17	4	2
CN(C)c1cccc(/C=C2\CC3(OC(=O)c4ccc(F)cc4)CCCN2C3)c1 (stereo not drawn)	1	·	0	·	·	0	·	·
COc1ccc(NC(=S)c2ccc3ccccc3n2)cc1	·	-1	·	-127	-9	·	·	·
Cc1cccc(C2=NN(c3ccccc3)[C@@H](C(=O)N3CCOC3=O)[C@@H]2C)c1	-62	·	26*	-28	·	-17	114*	70*
Cc1cc(C)c(S(=O)(=O)N2CCCCC2)c(C)c1N(C)S(=O)(=O)c1ccccc1	5	0	0	-12	-5	5	·	·
O=S(=O)(Nc1ccc(-c2nc3cccnc3s2)cc1)c1cc(F)ccc1F	i	5	16*	-22	3	i	20*	21*
COc1cccc(OCC(=O)NNC(=O)c2ccc3ccccc3c2)c1	-6	-6	1	-12	1	-9	·	·
CCN(Cc1ccncc1)C(=O)C1CCC(=O)N(Cc2ccc(Cl)cc2)C1 (stereo not drawn)	-15	3	0	-45	-45	0	·	·
CS(=O)(=O)NN1C(=O)c2ccccc2NC1c1ccccc1O (stereo not drawn)	-307	3	36*	27	-48	-114	6	6.4*
O=C(Nc1ccccc1Cl)c1cc(C2CCCCN2S(=O)(=O)c2ccccc2)on1 (stereo not drawn)	17	·	0	-55	·	4	·	·
COc1ccccc1-n1cnnc1SC(C)C(=O)Nc1cccc([N+](=O)[O-])c1 (stereo not drawn)	-5	0	0	-15	-6	-4	·	·
CSC[C@H](NC(=O)COc1cc2c(c3oc(=O)cc(C)c13)CCC(C)(C)O2)C(=O)O	i	0	24*	-20	-5	i	60*	64*
C[C@@H]1CN([C@@H](C)CO)C(=O)CCCn2cc(nn2)CO[C@H]1CN(C)C(=O)C1CC1	-18	·	0	·	·	-8	·	·
CCOC(=O)C1CCN(c2ncnc3c2[nH]c2cccc(OC)c23)CC1	i	-1	19*	15	-2	i	23*	14*	EDANS interf=i
CCOC(=O)c1cc(=O)n2c(nc3ccccc32)[nH]1	i	9	23*	-84	10	i	77*	79*
C=CCNC(=S)NNC(=O)c1cccn(Cc2cccc(Cl)c2)c1=O	-460	2	27*	-8	9	-46	42*	44*
CCN(CC)CCn1c2c(c(SCC(=O)Nc3cc(OC)cc(OC)c3)nc1=O)CCC2	-1	2	1	-12	-8	-3	·	·
CC(C)(C)NC(=O)NC(=O)CN1c2cccc3cccc(c23)S1(=O)=O	-104	0	1	11	11	-53	·	·
COCCCn1c(=N)c(C(=O)NC2CCCCC2)cc2c(=O)n3ccccc3nc21	i	2	150*	-35	-7	i	4	-3
CCc1cc2c(COC(=O)c3cccc(NS(C)(=O)=O)c3)cc(=O)oc2cc1O	-307	-1	54*	-29	-4	-116	62*	55*
O=C(Nc1cccc(NC(=O)c2ccc(-c3ccc(Br)cc3)o2)c1)c1ccco1	-184	2	440*	-31	6	-68	446*	213*
Nc1ccc2nn(-c3ccccc3)nc2c1	-318	·	30*	-50	·	-96	66*	68*
SMILES	ADAM10 inh	NR2E3 ag-1	proKLK7 act	NR2E3 ag-2	JMJD2C inh	ADAM17 inh	KLK7 act conf	EDANS-DABCYL int	others
Cn1nc(C(=O)Nc2nc(-c3ccc(F)cc3)cs2)ccc1=O	4	3	0	-7	8	1	·	·
C[C@H](NC(=O)c1ccccc1Cl)C(=O)OCc1cn2cc(Cl)ccc2n1	-1	0	0	-18	-8	-3	·	·
Cc1cc2[nH]c(=O)c(=O)[nH]c2cc1S(=O)(=O)NC1CCC(C)CC1 (stereo not drawn)	-318	3	15*	-3	3	-94	8	4.1*
CCCC(=O)N1CCCC1(C)C(=O)Nc1ccc(-n2cncn2)cc1 (stereo not drawn)	-11	·	0	-1	·	-5	·	·
COC(=O)c1ccc2c(c1)C(C)(C)C(/C=C/c1ccc(OC)c(OC)c1OC)=[N+]2C	-40	1	-4	-7	6	-1	·	·
CC(C)c1nnc(NC(=O)CCC(=O)NC2CCCc3ccccc32)s1 (stereo not drawn)	1	2	1	-19	11	-4	·	·
CCN1C(=O)c2cccc3c(S(=O)(=O)NCC4CCCO4)ccc1c23 (stereo not drawn)	-419	4	57*	-13	-4	-146	71*	66*
Nc1[nH]c2cc(Cl)ccc2c1C(=O)NCCc1ccc(Cl)cc1	9	·	0	·	·	4	·	·
COc1ccc2[nH]c(=O)cc(C(=O)O)c2c1	i	-3	20*	33	-2	-171	39*	45*
CCCc1cc(=O)oc2c3c(cc(OCC(=O)NCCN4CCOCC4)c12)OC(C)(C)CC3	i	1	32*	-25	-6	i	-11	-20
CNc1cnc(-c2ccsc2)cn1	i	·	15*	-42	·	-352	12	12*
COc1ccccc1NC(=O)c1cc2c(s1)-c1ccccc1S(=O)(=O)C2	-55	-1	15*	4	10	-26	-19	-31
O=C(Nc1ccc2nccnc2c1)Nc1ccccc1Cl	-28	1	20*	-101	12	-7	46*	44*

Bioassay records: PubChem, several laboratories
